Measured values reported in ChEMBL document CHEMBL3243929, “Cannabinoids. 2. Synthesis and central nervous system activities of some B-ring homocannabinoid derivatives and related lactones” (1977).
Calls of active or inactive are those of the source. No cut-off for these calls is given here.

What was measured:
[1] = test system: Rattus norvegicus; assay: CNS activity in po dosed rat assessed as increase in latency to kill by muricidal rat test; assay type: functional; settings: read-out: MED
Procedure, shortened: (§1)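 Oral dosing in rats in the septal-lesioned and muricidal assays, with a 10 mg/kg po screening dose. Active compounds were titrated down to a minimum effective dose. Vehicle controls were given on the same injection-volume basis.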

[2] = test system: Mus musculus; assay: CNS activity in po dosed mouse assessed as decrease in early exploratory behavior in activity cage; assay type: functional; settings: read-out: MED
Procedure, shortened: (§2)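 Oral dosing in mice, with a 20 mg/kg po screening dose. Active compounds were titrated down to a minimum effective dose. Vehicle controls were given on the same injection-volume basis.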

[3] = test system: Rattus norvegicus; assay: CNS activity in po dosed rat assessed as decrease in septal-lesioned-induced hyperactivity by septal-lesioned rat test; assay type: functional; settings: read-out: MED; procedure, shortened: as §1
[4] = test system: Rattus norvegicus; assay: CNS activity in rat assessed as increase in latency to kill at 10 mg/kg, po by muricidal rat test; assay type: functional, organism-based; set-up: dose 10 mg/kg; procedure, shortened: as §1
[5] = test system: Rattus norvegicus; assay: CNS activity in rat assessed as decrease in septal-lesioned-induced hyperactivity at 10 mg/kg, po by septal-lesioned rat test; assay type: functional, organism-based; set-up: dose 10 mg/kg; procedure, shortened: as §1
[6] = test system: Mus musculus; assay: CNS activity in mouse assessed as decrease in early exploratory behavior in activity cage at 20 mg/kg, po; assay type: functional, organism-based; set-up: dose 20 mg/kg; procedure, shortened: as §2

CCCCCCC(C)(C)c1cc(O)c2c(c1)OC(C)(C)C1=C2CC(C)CC1 (centres undefined) showed a minimal effective dose [1] of 0.62 mg/kg, a minimal effective dose [2] of 0.62 mg/kg and a minimal effective dose [3] of 1.25 mg/kg.
Compound CCCCCCC(C)(C)c1cc(O)c2c(c1)OCCC1=C2CC(C)CC1 (centres undefined) has a minimal effective dose [1] of 1.25 mg/kg, a minimal effective dose [2] of 1.25 mg/kg and a minimal effective dose [3] of 1.25 mg/kg.
CCCCCCC(C)(C)c1cc(O)c2c(c1)OCC(C)(C)C1=C2CC(C)CC1 (centres undefined) was tested, and the Activity [4] was “inactive”, the minimal effective dose [2] was 20 mg/kg and the Activity [5] was “inactive”.
For CCCCCCC(C)(C)c1cc(O)c2c(c1)OC(=O)CC1=C2CC(C)CC1 (centres undefined), the minimal effective dose [1] was 5 mg/kg, the minimal effective dose [2] was 5 mg/kg and the Activity [5] was “inactive”.
For CCCCCCC(C)(C)c1cc(O)c2c(c1)OC(=O)C(C)(C)C1=C2CC(C)CC1 (centres undefined), the Activity [6] was “inactive”, the Activity [4] was “inactive” and the Activity [5] was “inactive”.
For CCCCCCC(C)(C)c1cc(O)c2c3c(c(=O)oc2c1)CCC(C)C3 (centres undefined), the Activity [6] was “inactive”, the Activity [4] was “inactive” and the Activity [5] was “inactive”.
With CCCCCCC(C)(C)c1cc(O)c2c(c1)OC(C)(C)CC1=C2CC(C)CC1 (centres undefined) the minimal effective dose [1] was 2.5 mg/kg, the minimal effective dose [2] was 2.5 mg/kg and the Activity [5] was “inactive”.
CCCCCc1cc(O)c2c(c1)OC(C)(C)[C@@H]1CCC(C)=C[C@@H]21 [DRONABINOL] was tested, and the minimal effective dose [1] was 5 mg/kg, the minimal effective dose [2] was 10 mg/kg and the Activity [5] was “inactive”.
